Assay outcomes from PubChem.
SENP8 block-1: inhibitors of human SENP8 protease; purified SENP8, Z-RLRGG-aminoluciferin cleavage, luminescence; inhibition, % at 10 µM; 1.2% of 330,000 active; AID 2540; in the data active = inhibition above about 50%
SENP8 block-2: SENP8 (human) protease inhibition; Q96LD8; recombinant SENP8, Nedd8 substrate fluorescence; inhibition, % at 20 µM; 0.64% of 360,000 active; AID 602440; in the data active = inhibition mostly above about 40%, no sharp cut-off; inactive = mostly below about 27%
SENP1 inh: SENP1 (human) catalytic domain inhibition; AID 624204; 0.21% of 360,000 active; inhibition, % at 10 µM; recombinant SENP1 catalytic domain, CyPet-SUMO1-YPet FRET cleavage;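 active = inhibition at least 30% at 10 µM, raw YFP signal under a set limit, fluorescence ratio 0.5 to 1.5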;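 note: 0% = enzyme with DMSO and 100% = no enzyme wells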
Target sequence (Q9P0U3 419-644 limits assumed): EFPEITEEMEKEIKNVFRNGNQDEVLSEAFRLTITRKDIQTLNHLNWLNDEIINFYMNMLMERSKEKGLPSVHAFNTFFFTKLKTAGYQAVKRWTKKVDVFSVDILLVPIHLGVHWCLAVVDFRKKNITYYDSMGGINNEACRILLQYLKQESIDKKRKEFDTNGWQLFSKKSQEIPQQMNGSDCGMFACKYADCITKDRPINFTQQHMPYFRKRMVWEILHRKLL
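Test system: hSENP1 catalytic domain, recombinant; Amount: 20 pM final SENP1 enzyme; Medium: Tris pH 8 buffer plus EDTA, NaCl, BME, BSA, NP40, catalase; Schedule: 50 min enzyme reaction, room temperature, light-protected; Technique: FRET fluorescence in CFP and YFP emission channels; Controls: no-enzyme wells low, DMSO-plus-enzyme wells high control.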
SENP7 inh: blocks the human protease SENP7. recombinant SENP7, Z-RLRGG-aminoluciferin luminescence, 40 min. inhibition, % at 5 µM. 1.5% of 330,000 active;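 active = inhibition above about 50% at the single test dose, limit read from the data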;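 note: plate controls were DMSO with enzyme for no effect and no enzyme buffer wells for full effect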
SENP6 inh: blocks the human protease SENP6; inhibition, % at 10 µM; 1.8% of 330,000 active; Recombinant SENP6 catalytic domain, aminoluciferin luminescence;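 active = inhibition above about 50% at the single tested dose, limit read from the data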;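 note: plate controls were DMSO wells with enzyme for no effect and DMSO wells lacking enzyme for full effect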
Target sequence (Q9GZR1 628-1112 limits assumed): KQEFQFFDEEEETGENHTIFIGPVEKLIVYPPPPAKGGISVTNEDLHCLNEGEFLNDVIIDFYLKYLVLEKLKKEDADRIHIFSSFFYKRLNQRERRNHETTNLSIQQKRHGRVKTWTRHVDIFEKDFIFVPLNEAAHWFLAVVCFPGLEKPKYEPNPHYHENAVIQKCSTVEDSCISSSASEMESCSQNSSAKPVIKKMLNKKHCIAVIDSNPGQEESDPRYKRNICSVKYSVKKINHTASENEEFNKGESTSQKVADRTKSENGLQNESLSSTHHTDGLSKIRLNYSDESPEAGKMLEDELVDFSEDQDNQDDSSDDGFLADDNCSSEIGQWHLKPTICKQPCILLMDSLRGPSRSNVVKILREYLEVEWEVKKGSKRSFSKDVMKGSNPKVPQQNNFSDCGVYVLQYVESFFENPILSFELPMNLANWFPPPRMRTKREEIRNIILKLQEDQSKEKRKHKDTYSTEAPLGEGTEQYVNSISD
SENP8 conf: human SENP8 inhibition, confirmed; inhibition, % at 12.5 µM; AID 488912; Recombinant SENP8, Z-RLRGG-aminoluciferin luminescence, 60 min; shares compounds with SENP7 inh; 40% of 6,200 active;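 active = mean inhibition across replicates above about 50%, limit read from the data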
SENP6 confirm: confirmation of human SENP6 protease inhibitors; shares compounds with SENP7 inh; recombinant SENP6, Z-RLRGG-aminoluciferin luminescence; inhibition, % at 12.5 µM; 58% of 6,200 active
SENP7 confirm: human SENP7 inhibition, confirmed. shares compounds with SENP7 inh. recombinant SENP7, Z-RLRGG-aminoluciferin luminescence, 40 min. inhibition, % at 12.5 µM. 69% of 6,200 active. AID 488917
Casp3 select: caspase-3 inhibition (SENP selectivity assay) | shares compounds with SENP7 inh | purified caspase-3, Z-DEVD-aminoluciferin luminescence, 60 min | inhibition, % at 12.5 µM | 60% of 6,200 active;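 active = mean inhibition above about 50%, limit read from the data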;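 note: plate controls were enzyme with DMSO for no effect and wells without caspase-3 for full effect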
Luc interf: interferes with luciferase luminescence in SENP counter-screen | shares compounds with SENP7 inh | Pre-incubated SENP8/Z-RLRGG-aminoluciferin, luciferase luminescence interference | inhibition, % at 12.5 µM | 39% of 6,200 active | AID 488919;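 active = mean inhibition above about 50% when retested at one dose, limit read from the data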;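 note: plate controls were DMSO wells with completed reaction for no effect and substrate without enzyme for full effect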
Numbers without * were called inactive; i = inactive; . = no result shown. The list is not random: actives were taken first. Their share in the collection is about 2.5%.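 Rule for the calls, unless noted: active = mean inhibition above about 50% in the one-dose retest (limit read from the data); inactive = the rest.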

SMILES | SENP8 block-1 | SENP8 block-2 | SENP1 inh | SENP7 inh | SENP6 inh | SENP8 conf | SENP6 confirm | SENP7 confirm | Casp3 select | Luc interf
CCCCn1c(N)c(N(CC)C(=O)C(c2ccccc2)c2ccccc2)c(=O)[nH]c1=O | -1.4 | 4.2 | 0.6 | 1.2 | -17.9 | . | . | . | . | .
O=[N+]([O-])c1ccccc1CSc1nc2ccccc2o1 | 29.4 | 17.3 | 3.6 | 8.5 | 54.7* | 18.3 | 13.6 | 49.2 | 7.0 | 8.8
COCCNC(=O)C1(C)CCCN(C(=O)c2ccc(C(=O)OC)cc2)C1 (centres undefined) | . | 13.1 | 1.1 | . | . | . | . | . | . | .
NNC(=O)c1ccc(COc2ccc3c(c2)CCC3)cc1 | -12.6 | 1.0 | 2.8 | -2.7 | -0.6 | . | . | . | . | .
CC(C)C(=O)NC(c1ccccc1)c1cc([N+](=O)[O-])c2cccnc2c1O (centres undefined) | -3.2 | 32.5 | -1.8 | 2.1 | 7.6 | . | . | . | . | .
Cc1nc2c(OCc3cc(Cl)cc(Cl)c3)cccn2c1N(C)C(=O)CCC1CCCC1 | . | -5.5 | -6.1 | . | . | . | . | . | . | .
Nc1c(C(=O)Nc2ccccc2)nnn1-c1ccc2c(c1)OCCO2 | 76.3* | 20.2 | 2.3 | 82.3* | 84.6* | 85.2* | 84.3* | 97.1* | 81.6* | 69.5*
CC(=O)Nc1c2c(nn1-c1ccc(F)cc1)CSC2 | 5.9 | 12.1 | 0.5 | 3.8 | 7.3 | . | . | . | . | .
O=C(O)c1cc([N+](=O)[O-])ccc1NCCCc1ccccc1 | 67.7* | 6.8 | -5.8 | -0.7 | 73.6* | 75.0* | 69.3* | 72.7* | 51.7* | 71.4*
CS(=O)(=O)c1ccc2nc(NC(=O)c3cccc([N+](=O)[O-])c3)sc2c1 | 95.4* | -14.3 | 2.5 | 96.6* | 94.5* | 98.1* | 98.7* | 102.5* | 97.0* | 78.1*
O=C(NN1C(=O)C2C3c4ccccc4C(c4ccccc43)C2C1=O)c1ccccc1 (centres undefined) | -1.7 | 9.1 | 2.9 | 0.9 | -6.8 | . | . | . | . | .
COCCCNC1=C(Cl)C(=O)c2ccccc2C1=O | 6.4 | 37.4 | 5.1 | 16.7 | 31.5 | . | . | . | . | .
O=C1c2ccccc2C(=O)C1c1ccccn1 | 17.8 | 21.4 | 0.6 | 46.3 | 45.3 | . | . | . | . | .
O=C(N/N=C/c1ccc(OC(=O)c2ccccc2Br)cc1)c1ccccn1 | -8.8 | -1.3 | 2.7 | 71.4* | -8.6 | 4.3 | 3.2 | 9.0 | 11.2 | 6.1
CC(C)Cc1cc(C(=O)Nc2ccc(F)cc2F)no1 | 45.3 | 22.9 | 1.7 | 56.3* | 64.3* | -8.5 | 47.4 | 82.3* | 60.2* | 5.3
O=C(CN1CCN(Cc2ccccc2F)CC1)Nc1ccccc1Cl | -9.3 | 8.5 | 1.2 | -3.4 | -13.4 | . | . | . | . | .
Cc1ccc(/C=N/c2sc3c(c2C#N)CCCCC3)o1 | 87.3* | 23.0 | -1.1 | 0.1 | 97.0* | 94.3* | 95.3* | 99.7* | 68.6* | 77.3*
Oc1ccc(N=Nc2ccccc2)cc1 | 73.6* | 28.7 | 0.9 | 67.9* | 82.4* | 80.7* | 79.5* | 91.2* | 56.6* | 82.6*
Cc1ccnc(NC(=O)c2ccc3c(c2)OCO3)c1 | 80.1* | -1.3 | 2.3 | 91.8* | 68.9* | 6.4 | 87.0* | 98.5* | 95.5* | 87.0*
CCC(=O)Nc1ccc2c(c1)Cc1cc([N+](=O)[O-])ccc1-2 | . | -29.7 | -6.1 | . | . | . | . | . | . | .
CCC(=O)Nc1cc(C)c(NC(=O)c2ccco2)cn1 | -1.3 | 17.6 | -1.3 | 0.9 | -7.2 | . | . | . | . | .
O=C(/C=C/c1ccccc1Cl)Nc1cccnc1 | 85.6* | 13.5 | 1.3 | 92.6* | 92.7* | 12.6 | 91.7* | 100.1* | 88.8* | 89.9*
Cc1noc(NS(=O)(=O)c2ccc(NS(=O)(=O)c3ccc(C(C)(C)C)cc3)cc2)c1C | . | 8.8 | 2.4 | . | . | . | . | . | . | .
COc1ccc(C(=O)O/N=C(/C)c2cccs2)cc1 | 96.7* | 22.3 | 5.9 | 99.1* | 98.3* | 11.5 | 100.6* | 103.9* | 99.2* | 98.8*
O=C(O)/C=C/C(=O)Nc1cccc2cccnc12 | -4.9 | 9.6 | -0.2 | 1.0 | 6.2 | . | . | . | . | .
SMILES | SENP8 block-1 | SENP8 block-2 | SENP1 inh | SENP7 inh | SENP6 inh | SENP8 conf | SENP6 confirm | SENP7 confirm | Casp3 select | Luc interf
Cc1ccc(C(=O)Nc2ccc3c(c2)CCC3)o1 | 67.9* | 9.1 | 0.2 | 79.8* | 81.6* | 71.7* | 67.6* | 92.3* | 82.0* | 78.3*
C=CCn1c2ccccc2c(=O)c2cc(C#CC[C@@H](C)O)ccc21 | 37.2 | i | -33.2 | 29.7 | 56.5* | 59.0* | 59.3* | 76.2* | 52.4* | 32.6
COc1cccc2sc3ccc(NCCC4CCCN4C)cc3c(=O)c12 (centres undefined) | -21.0 | 8.8 | -5.4 | 11.7 | -7.8 | . | . | . | . | .
O=C(c1ccc(COc2ccc(Cl)cc2)cc1)N1CCCCC1 | 62.9* | 16.2 | 1.1 | 75.1* | 86.9* | 81.4* | 77.9* | 91.1* | 59.9* | 65.5*
CCOC(=O)c1sc(NNC(=O)c2ccc(C)cc2)nc1C | -3.9 | 5.2 | -11.9 | -10.2 | -18.4 | . | . | . | . | .
Cc1ccc(NC(=O)c2cc(C)n(-c3ccccc3)c2C)cc1 | 66.7* | 15.9 | 1.2 | 72.2* | 86.2* | 86.0* | 85.1* | 96.9* | 72.8* | 42.8
CCc1ccc(S(=O)(=O)Nc2cc(SCC(=O)O)c(O)c3ccccc23)cc1 | 28.1 | 32.9 | -1.0 | 30.3 | 72.7* | 14.9 | 36.6 | 12.2 | -0.2 | 8.0
Cc1sc(NC(=O)C2=COCCO2)nc1-c1ccc(Cl)cc1 | 1.7 | 10.3 | -0.5 | -7.5 | -18.1 | . | . | . | . | .
Clc1c(-c2ccccc2)nc2ccccn12 | 55.4* | -217.4 | -1.3 | 54.5* | 64.7* | -9.2 | 45.8 | 79.7* | 65.8* | 47.4
COc1ccc2nc(-c3ccccc3)[nH]c2c1 | 83.1* | -295.4 | 0.6 | 94.8* | 95.1* | 4.1 | 90.3* | 99.2* | 94.1* | 89.1*
Cc1cc(C)c2c3c(c(-c4ccccc4)n2n1)c(=O)n(C)c(=O)n3C | . | 21.5 | 6.5 | . | . | . | . | . | . | .
CN1CCN(C(=O)c2ccc(-c3cccs3)s2)CC1 | 1.4 | -478.2 | -10.0 | 9.3 | 5.5 | . | . | . | . | .
Fc1ccccc1COc1ccc(C(=S)N2CCCC2)cc1 | 64.3* | 7.9 | -0.3 | 47.9 | 58.1* | 45.0 | 35.1 | 59.8* | 26.2 | 31.8
Cc1oc(-c2cccs2)nc1CNC[C@H]1O[C@@H](n2cnc3c(N)ncnc32)[C@H](O)[C@@H]1O | 3.8 | -21.7 | -1.3 | 0.0 | 21.7 | . | . | . | . | .
N#Cc1c(NC(=O)c2ccccc2)sc2c1CCCCC2 | 50.8* | -38.9 | -5.9 | 56.2* | 73.7* | 9.7 | 19.5 | 23.6 | 19.8 | 25.6
